Calls of active or inactive are those of the source.
How the values were obtained:
Mus musculus [1] = assay: (§1) Induction of antigen-specific immunogenicity in pathogen free Balb/c mouse assessed as increase in IgG1 antibody titer production against modified Globo H antigen at 2 ug, IM administered 4 times at biweekly interval measured 14 days post fourth vaccination in presence of 2 ug glycolipid adjuvant C34 by ELISA; assay type: functional, organism-based; details: dose 2.0 µg, time 14.0 day
Mus musculus [2] = assay: as §1, with “native” for “modified”, “13” for “14”, “third” for “fourth”; assay type: functional, organism-based; details: dose 2.0 µg, time 13.0 day
Method in brief: (§2)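 Six female Balb/c mice per group received CRM197 glycoconjugate (2 μg carbohydrate antigen) with C34 adjuvant (2 μg) intramuscularly, four times at two-week intervals. Pooled group sera were tested for IgG subclasses by ELISA on plates coated with the unmodified Globo H–BSA conjugate (G0-BSA).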

Mus musculus [3] = assay: as §1, with “native” for “modified”; assay type: functional, organism-based; details: dose 2.0 µg, time 14.0 day; method in brief: as §2
Globohexaosylceramide = assay: Binding affinity to globo H antigen in human MCF7 cells using mouse sera induced by compound immunization and 14 days post fourth vaccination measured after 30 mins by FITC-conjugated antibody based flow cytometry; assay type: cell-based; details: time 14.0 day
Method in brief: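 Immune sera from vaccinated mice were incubated with Globo H-positive MCF-7 human breast cancer cells. Binding of serum antibodies to the cells was measured by flow cytometry.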

MCF7 = assay: Induction of complement-dependent cytotoxicity against human MCF7 cells assessed as increase in cell lysis using mouse sera induced by compound immunization and 14 days post fourth vaccination measured after 1 hr by LDH release assay; assay type: functional, cell-based; details: time 14.0 day
Method in brief: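 Complement-dependent cytotoxicity on MCF-7 cells used pooled sera collected after the 4th vaccination, diluted 1:10. Percent lysis was read by LDH release, with three wells per measurement. Values are mean ± SEM of three independent experiments, compared by one-way ANOVA.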

Measured: Activity

C[C@@H]1O[C@@H](O[C@H]2[C@H](O[C@H]3[C@@H](O)[C@@H](CO)O[C@@H](O[C@H]4[C@@H](O)[C@@H](CO)O[C@H](O[C@@H]5[C@H](O)[C@@H](O)[C@H](O[C@H]6[C@H](O)[C@@H](O)[C@H](OCCCCCN)O[C@@H]6CO)O[C@@H]5CO)[C@@H]4O)[C@@H]3NC(=O)C(F)(F)F)O[C@H](CO)[C@H](O)[C@@H]2O)[C@@H](O)[C@H](O)[C@@H]1O
active: all assays above

C[C@@H]1O[C@@H](O[C@H]2[C@H](O[C@H]3[C@@H](O)[C@@H](CO)O[C@@H](O[C@H]4[C@@H](O)[C@@H](CO)O[C@H](O[C@@H]5[C@H](O)[C@@H](O)[C@H](O[C@H]6[C@H](O)[C@@H](O)[C@H](OCCCCCN)O[C@@H]6CO)O[C@@H]5CO)[C@@H]4O)[C@@H]3NC(=O)C(F)F)O[C@H](CO)[C@H](O)[C@@H]2O)[C@@H](O)[C@H](O)[C@@H]1O
active: all assays above

CC(=O)N[C@H]1[C@H](O[C@H]2[C@@H](O)[C@@H](CO)O[C@H](O[C@@H]3[C@H](O)[C@@H](O)[C@H](O[C@H]4[C@H](O)[C@@H](O)[C@H](OCCCCCN)O[C@@H]4CO)O[C@@H]3CO)[C@@H]2O)O[C@H](CO)[C@H](O)[C@@H]1O[C@@H]1O[C@H](CO)[C@H](O)[C@H](O)[C@H]1O[C@@H]1O[C@@H](C)[C@@H](O)[C@@H](O)[C@@H]1O
not listed: MCF7
active: all other assays above
